From ChEMBL document CHEMBL1140106, “Blocking estrogen signaling after the hormone: pyrimidine-core inhibitors of estrogen receptor-coactivator binding” (J Med Chem, 2008)

Columns and labels:
Estrogen receptor [1] = biological target: T1, Estrogen receptor (Homo sapiens, UniProt P03372); experiment: Binding affinity to ERalpha assessed as inhibition of fluorescein-labeled nuclear receptor domain of steroid receptor coactivator 3 by TR-FRET assay
T1 sequence (P03372 whole entry): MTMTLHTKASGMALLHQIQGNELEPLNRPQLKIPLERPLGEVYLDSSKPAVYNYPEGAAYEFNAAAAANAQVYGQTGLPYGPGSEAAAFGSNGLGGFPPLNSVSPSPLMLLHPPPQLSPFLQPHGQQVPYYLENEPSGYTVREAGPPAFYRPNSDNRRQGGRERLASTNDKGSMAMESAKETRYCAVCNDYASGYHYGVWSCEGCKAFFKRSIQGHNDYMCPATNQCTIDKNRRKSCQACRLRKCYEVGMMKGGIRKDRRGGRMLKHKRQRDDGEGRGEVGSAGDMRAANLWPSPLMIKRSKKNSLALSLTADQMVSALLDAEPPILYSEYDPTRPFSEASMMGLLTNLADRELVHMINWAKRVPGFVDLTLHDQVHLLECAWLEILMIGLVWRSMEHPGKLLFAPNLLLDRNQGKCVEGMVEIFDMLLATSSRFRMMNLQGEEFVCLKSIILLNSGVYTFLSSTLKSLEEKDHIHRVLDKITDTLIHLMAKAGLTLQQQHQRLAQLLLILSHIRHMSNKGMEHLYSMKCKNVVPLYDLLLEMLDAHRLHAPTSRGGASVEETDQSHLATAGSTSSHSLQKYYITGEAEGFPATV
How it was run: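 Fluorescein-SRC-3-NRD (50 nM) was then added for 1 h at room temperature in the dark. Buffer: 20 mM Tris pH 7.5, 0.01% NP40, 50 mM NaCl. SRC-1 Box II peptide served as positive control.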

Estrogen receptor beta [2] = biological target: T2, Estrogen receptor beta (Homo sapiens, UniProt Q92731); experiment: Binding affinity to ERbeta assessed as inhibition of fluorescein-labeled nuclear receptor domain of steroid receptor coactivator 3 by TR-FRET assay
T2 sequence (Q92731 whole entry, the tested form may be a part): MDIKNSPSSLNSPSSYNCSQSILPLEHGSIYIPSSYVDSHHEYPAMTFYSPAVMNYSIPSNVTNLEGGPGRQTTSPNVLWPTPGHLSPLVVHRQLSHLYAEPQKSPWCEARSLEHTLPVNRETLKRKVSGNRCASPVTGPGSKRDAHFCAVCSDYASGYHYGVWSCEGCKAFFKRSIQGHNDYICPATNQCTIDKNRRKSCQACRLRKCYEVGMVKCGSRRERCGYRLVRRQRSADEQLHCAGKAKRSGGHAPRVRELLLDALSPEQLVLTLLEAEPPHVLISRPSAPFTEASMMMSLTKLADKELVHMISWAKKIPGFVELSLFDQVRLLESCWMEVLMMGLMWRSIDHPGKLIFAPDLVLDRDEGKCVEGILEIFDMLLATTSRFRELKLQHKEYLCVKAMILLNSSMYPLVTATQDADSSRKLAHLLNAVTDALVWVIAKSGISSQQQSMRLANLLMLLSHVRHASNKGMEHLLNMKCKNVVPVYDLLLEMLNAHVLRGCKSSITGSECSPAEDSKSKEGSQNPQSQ

Estrogen receptor [3] = biological target: T1, Estrogen receptor; experiment: Binding affinity to ERalpha assessed as inhibition of steroid receptor coactivator 2 interaction by fluorescence polarization assay
Estrogen receptor [4] = biological target: T1, Estrogen receptor; experiment: Antagonist activity at ERalpha in human HEC1 cells assessed as inhibition of estrogen-induced transcriptional activity after 24 hrs by reporter gene assay; type: functional, cell-based, HEC-1
How it was run: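 HEC-1 cells, which lack endogenous ER, were lipofectin-transfected with full-length ERα vector, 2ERE-luciferase reporter and pCMV β-gal as internal control. After 6 h the medium was changed to 5% charcoal-dextran-treated calf serum with ligands.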

Estrogen receptor [5] = biological target: T1, Estrogen receptor; experiment: Binding affinity to ERalpha assessed as inhibition of steroid receptor coactivator interaction in african green monkey COS7 cells by mammalian 2 hybrid assay; type: cell-based, COS-7
Estrogen receptor beta [6] = biological target: T2, Estrogen receptor beta; experiment: Antagonist activity at ERbeta in human HEC1 cells assessed as inhibition of estrogen-induced transcriptional activity after 24 hrs by reporter gene assay; type: functional, cell-based, HEC-1
[7] = Cytotoxicity against human HEC1 cells assessed as decrease in viable cell count at 20 uM; type: cell-based; conditions: hec-1, 20 µM

Work on `c1ccc(CCc2cc(NCc3ccccc3)nc(NCc3ccccc3)n2)cc1` yielded a Ki (Estrogen receptor [1]) of over 1000 µM, a Ki (Estrogen receptor beta [2]) of over 1000 µM and a Ki (Estrogen receptor [3]) of 49 µM. The IC50 (Estrogen receptor [4]) was over 1000 µM.
Work on `N=C(N)N/N=C/C1=C(Cl)c2ccccc2CC1` yielded an IC50 (Estrogen receptor [5]) of 5.5 µM.
In the case of `CC(C)CNc1cc(NCc2ccccc2)nc(NCC(C)C)n1`, the Ki (Estrogen receptor beta [2]) is reported as over 1000 µM, the IC50 (Estrogen receptor [4]) is reported as 9.5 µM and the IC50 (Estrogen receptor beta [6]) is reported as over 1000 µM.
`CC(C)CNc1cc(CCc2ccccc2)nc(NCC(C)C)n1` showed a Ki (Estrogen receptor [1]) of 5.8 µM, a Ki (Estrogen receptor beta [2]) of over 1000 µM and an IC50 (Estrogen receptor [4]) of 2.1 µM. The IC50 (Estrogen receptor beta [6]) was over 1000 µM and the Activity [7] was “Active”.
